Test results from ChEMBL document CHEMBL1140681, “Structure-based design of alpha-amido aldehyde containing gluten peptide analogues as modulators of HLA-DQ2 and transglutaminase 2” (Bioorg Med Chem, 2007).
The source made the active and inactive calls. The rule behind the calls is not given here. Square brackets hold non-standard residues; d marks the D form. Peptide text beside a SMILES is read from it. * marks the point of attachment. 5FAM = O=C1OC2(c3ccc(O)cc3Oc3cc(O)ccc32)c2ccc(C(=O)*)cc21; Orn = NCCC[C@H](N)C(=O)O; Dab = NCC[C@H](N)C(=O)O; Dap = NC[C@H](N)C(=O)O; Glyoxylyl = O=CC(=O)*

Key:
[1] = target: T1, Protein-glutamine gamma-glutamyltransferase (Homo sapiens) (UniProt P21980); test: Inhibition of human recombinant TG2 at 500 uM
T1 sequence (whole entry): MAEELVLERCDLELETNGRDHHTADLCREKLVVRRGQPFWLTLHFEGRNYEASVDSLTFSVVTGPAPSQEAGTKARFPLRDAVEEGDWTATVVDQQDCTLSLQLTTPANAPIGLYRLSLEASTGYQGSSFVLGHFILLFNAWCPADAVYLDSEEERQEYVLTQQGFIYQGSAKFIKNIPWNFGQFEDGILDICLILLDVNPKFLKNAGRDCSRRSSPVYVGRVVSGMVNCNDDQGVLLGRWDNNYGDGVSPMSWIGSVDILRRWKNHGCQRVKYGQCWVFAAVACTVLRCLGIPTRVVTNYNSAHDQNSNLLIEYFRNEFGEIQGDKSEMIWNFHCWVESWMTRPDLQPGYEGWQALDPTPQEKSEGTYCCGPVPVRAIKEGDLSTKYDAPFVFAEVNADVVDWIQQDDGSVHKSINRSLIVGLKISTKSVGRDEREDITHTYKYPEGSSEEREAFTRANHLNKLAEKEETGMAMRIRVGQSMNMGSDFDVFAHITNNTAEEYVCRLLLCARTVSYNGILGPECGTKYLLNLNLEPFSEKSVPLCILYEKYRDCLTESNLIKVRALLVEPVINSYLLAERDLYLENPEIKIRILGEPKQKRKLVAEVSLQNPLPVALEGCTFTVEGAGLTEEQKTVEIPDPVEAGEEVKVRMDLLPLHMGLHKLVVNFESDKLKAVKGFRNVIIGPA

[2] = target: T1, Protein-glutamine gamma-glutamyltransferase (Homo sapiens); test: Inhibition of human recombinant TG2 at 100 uM
[3] = target: T2, Protein-glutamine gamma-glutamyltransferase (Homo sapiens, UniProt P21980); test: Inhibition of human recombinant TG2
T2 sequence (P21980 whole entry): T1 sequence (whole entry)
In short: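 Continuous spectrophotometric coupled deamidation assay with recombinant human TG2: MOPS buffer pH 7.2 with CaCl2, EDTA, α-ketoglutarate, glutamate dehydrogenase and NADH; Z-Gln-Gly substrate (10–40 mM); reaction started by adding TG2. Velocities from linear regression; Ki by non-linear fitting of velocity vs ZQG to Michaelis-Menten with Vmax fixed at the uninhibited value.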

[4] = target: T1, Protein-glutamine gamma-glutamyltransferase (Homo sapiens); test: Inhibition of human recombinant TG2 at 750 uM
[5] = Enhancement of antigen presentation in HLA-DQ2 homozygous B-lymphoblastoid VAVY cells; assay type: functional, cell-based, Homo sapiens
In short: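 VAVY cells γ-irradiated (12,000 rads), pulsed with peptides for 10 h, washed by centrifugation, then co-cultured 1:1 with DQ2-αI-responsive polyclonal T cells for 48 h. [³H]thymidine (1 μCi/well) added for 18–24 h; incorporated radioactivity counted as a measure of surface peptide-DQ2 complexes; EC50 derived from titration.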

VAVY = test: Induction of cell proliferation in HLA-DQ2 homozygous B-lymphoblastoid VAVY cells at 10 uM after overnight incubation; assay type: functional, cell-based; settings: Homo sapiens
In short: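 γ-Irradiated (12,000 rads) VAVY cells at 2×10^6 cells/ml pulsed with 10 μM peptide for 2 h or overnight, then washed out by centrifugation (800g, 3 min, 4°C). Re-suspended APCs (1×10^6/ml) co-cultured 48 h with equal volume of P28 TCL1 T cells (1×10^6/ml); [³H]thymidine 1 μCi/well for 18–24 h; proliferation by scintillation counting.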

Row | Compound | Ki [3] [µM] | EC50 [5] [µM] | further results
1 | CC(C)C[C@H](NC(=O)[C@H](CCCCNC(=O)C=O)NC(=O)[C@@H]1CCCN1C(=O)[C@H](CCC(N)=O)NC(=O)[C@@H]1CCCN1)C(=O)N1CCC[C@H]1C(=O)N[C@@H](Cc1ccccc1)C(=O)O (H-PQPK(Glyoxylyl)LPF-OH) | – | – | Activity [1]: inactive
2 | CC(=O)NCC[C@H](NC(=O)[C@@H]1CCCN1C(=O)[C@H](CCC(N)=O)NC(=O)[C@@H]1CCCN1C(=O)c1ccc2c(c1)C(=O)OC21c2ccc(O)cc2Oc2cc(O)ccc21)C(=O)N[C@@H](CC(C)C)C(=O)N1CCC[C@H]1C(=O)N[C@@H](Cc1ccccc1)C(=O)O (5FAM-PQP[Dab](Ac)LPF-OH) | – | – | Activity [2]: inactive
3 | CC(C)C[C@H](NC(=O)[C@H](CCCNC(=O)C=O)NC(=O)[C@@H]1CCCN1C(=O)[C@H](CCC(N)=O)NC(=O)[C@@H]1CCCN1)C(=O)N1CCC[C@H]1C(=O)N[C@@H](Cc1ccccc1)C(=O)O (H-PQP[Orn](Glyoxylyl)LPF-OH) | 200 | – | –
4 | CC(C)C[C@H](NC(=O)[C@H](NC(=O)C=O)NC(=O)[C@@H]1CCCN1C(=O)[C@H](CCC(N)=O)NC(=O)[C@@H]1CCCN1)C(=O)N1CCC[C@H]1C(=O)N[C@@H](Cc1ccccc1)C(=O)O | – | – | Activity [4]: inactive
5 | CC(C)C[C@H](NC(=O)[C@H](CCNC(=O)C=O)NC(=O)[C@@H]1CCCN1C(=O)[C@H](CCC(N)=O)NC(=O)[C@@H]1CCCN1)C(=O)N1CCC[C@H]1C(=O)N[C@@H](Cc1ccccc1)C(=O)O (H-PQP[Dab](Glyoxylyl)LPF-OH) | 40 | – | –
6 | CC(C)C[C@H](NC(=O)c1ccc2c(c1)C(=O)OC21c2ccc(O)cc2Oc2cc(O)ccc21)C(=O)N[C@@H](CCC(N)=O)C(=O)N[C@@H](CC(C)C)C(=O)N[C@@H](CCC(N)=O)C(=O)N1CCC[C@H]1C(=O)N[C@@H](Cc1ccccc1)C(=O)N1CCC[C@H]1C(=O)N[C@@H](CNC(=O)C=O)C(=O)N1CCC[C@H]1C(=O)N[C@@H](CCC(=O)O)C(=O)N[C@@H](CC(C)C)C(=O)N1CCC[C@H]1C(=O)N[C@@H](Cc1ccc(O)cc1)C(=O)N1CCC[C@H]1C(=O)N[C@@H](CNC(=O)C=O)C(=O)N1CCC[C@H]1C(=O)N[C@@H](CCC(=O)O)C(=O)N[C@@H](CC(C)C)C(=O)N1CCC[C@H]1C(=O)N[C@@H](Cc1ccc(O)cc1)C(=O)O (5FAM-LQLQPFP[Dap](Glyoxylyl)PELPYP[Dap](Glyoxylyl)PELPY-OH) | – | 0.039 | –
7 | CC(C)C[C@H](NC(=O)[C@H](CNC(=O)C=O)NC(=O)[C@@H]1CCCN1C(=O)[C@H](CCC(N)=O)NC(=O)[C@@H]1CCCN1)C(=O)N1CCC[C@H]1C(=O)N[C@@H](Cc1ccccc1)C(=O)O (H-PQP[Dap](Glyoxylyl)LPF-OH) | 300 | – | –
8 | CC(C)C[C@H](NC(=O)c1ccc2c(c1)C(=O)OC21c2ccc(O)cc2Oc2cc(O)ccc21)C(=O)N[C@@H](CCC(N)=O)C(=O)N[C@@H](CC(C)C)C(=O)N[C@@H](CCC(N)=O)C(=O)N1CCC[C@H]1C(=O)N[C@@H](Cc1ccccc1)C(=O)N1CCC[C@H]1C(=O)N[C@@H](CCC(N)=O)C(=O)N1CCC[C@H]1C(=O)N[C@@H](CCC(=O)O)C(=O)N[C@@H](CC(C)C)C(=O)N1CCC[C@H]1C(=O)N[C@@H](Cc1ccc(O)cc1)C(=O)N1CCC[C@H]1C(=O)N[C@@H](CCC(N)=O)C(=O)N1CCC[C@H]1C(=O)N[C@@H](CCC(=O)O)C(=O)N[C@@H](CC(C)C)C(=O)N1CCC[C@H]1C(=O)N[C@@H](Cc1ccc(O)cc1)C(=O)O (5FAM-LQLQPFPQPELPYPQPELPY-OH) | – | 0.016 | –
9 | CC(C)C[C@H](NC(=O)c1ccc2c(c1)C(=O)OC21c2ccc(O)cc2Oc2cc(O)ccc21)C(=O)N[C@@H](CCC(N)=O)C(=O)N1CCC[C@H]1C(=O)N[C@@H](Cc1ccccc1)C(=O)N1CCC[C@H]1C(=O)N[C@@H](CCC(N)=O)C(=O)N1CCC[C@H]1C(=O)N[C@@H](CCC(=O)O)C(=O)N[C@@H](CC(C)C)C(=O)N1CCC[C@H]1C(=O)N[C@@H](Cc1ccc(O)cc1)C(=O)O (5FAM-LQPFPQPELPY-OH) | – | 3.3 | –
10 | CC(C)C[C@H](NC(=O)c1ccc2c(c1)C(=O)OC21c2ccc(O)cc2Oc2cc(O)ccc21)C(=O)N[C@@H](CCC(N)=O)C(=O)N1CCC[C@H]1C(=O)N[C@@H](Cc1ccccc1)C(=O)N1CCC[C@H]1C(=O)N[C@@H](CNC(=O)C=O)C(=O)N1CCC[C@H]1C(=O)N[C@@H](CCC(=O)O)C(=O)N[C@@H](CC(C)C)C(=O)N1CCC[C@H]1C(=O)N[C@@H](Cc1ccc(O)cc1)C(=O)O (5FAM-LQPFP[Dap](Glyoxylyl)PELPY-OH) | – | 1 | Activity (VAVY): Active
